Measured values published in ChEMBL document CHEMBL1125656, “Novel indole-2-carboxylates as ligands for the strychnine-insensitive N-methyl-D-aspartate-linked glycine receptor” (J Med Chem, 1991).

Target: Glutamate NMDA receptor
Assay: Inhibition of strychnine-insensitive [3H]glycine binding to the N-methyl-D-aspartate glutamate receptor of synaptic plasma membranes(SPM) prepared from rat forebrain
Type: cell-free
How it was run: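 Rat forebrain synaptic plasma membranes (male Sprague-Dawley, 30–45 days old), Triton X-100-washed; 0.2–0.4 mg incubated with 10 nM [3H]glycine and a range of compound concentrations in triplicate, in 50 mM Tris/acetate pH 7.4, for 10 min at 2 °C. Bound ligand separated by centrifugation (12000g, 15 min, 4 °C) or GF/B filtration, then scintillation counted. Nonspecific binding set with 100 μM glycine. Ki derived by logit-log analysis.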

| Compound | Ki [µM] |
| --- | --- |
| Cc1cc2c(CC(=O)O)c(C(=O)O)[nH]c2cc1Cl | > 30 |
| CN(C)CCNC(=O)Cc1c(C(=O)NCCN(C)C)[nH]c2cc(Cl)ccc12 | > 30 |
| O=C(O)c1cc2cc(Cl)ccc2[nH]1 [5-CHLOROINDOLE-2-CARBOXYLIC ACID] | > 100 |
| O=C(O)Cc1c(C(=O)O)[nH]c2cc(Cl)ccc12 | 1.61 |
| O=C(O)c1cc2c(C(=O)O)cccc2[nH]1 | > 100 |
| CC(=O)Cc1c(C(=O)O)[nH]c2ccccc12 | 29.6 |
| CCOC(=O)Cc1c(C=O)[nH]c2cc(Cl)ccc12 | > 30 |
| O=C(Cc1c(C(=O)O)[nH]c2cc(Cl)ccc12)NCCc1ccccc1 | 0.63 |
| CCC(C(=O)O)c1c(C(=O)O)[nH]c2ccccc12 (stereo not given) | > 100 |
| Cc1ccc2[nH]c(C(=O)O)cc2c1 | > 100 |
| O=C(O)c1cc2c(O)cccc2[nH]1 | > 30 |
| O=C(O)c1cc2cc(Br)ccc2[nH]1 | > 100 |
| O=C(O)Cc1cc2ccccc2nc1C(=O)O | > 100 |
| O=C(O)c1cc2c(OCc3ccccc3)cccc2[nH]1 | > 30 |
| CCOC(=O)Cc1c(CO)[nH]c2cc(Cl)ccc12 | > 30 |
| O=C1Cc2c([nH]c3cc(Cl)ccc23)C(=O)O1 | 75.1 |
| CC(C)OC(=O)Cc1c(C(=O)O)[nH]c2cc(Cl)ccc12 | 3.85 |
| CN(C)CCCNC(=O)Cc1c(C(=O)O)[nH]c2cc(Cl)ccc12 | > 30 |
| O=C(O)Cc1c(C(=O)O)oc2ccccc12 | > 100 |
| Cn1c(C(=O)O)c(CC(=O)O)c2ccccc21 | > 100 |
| O=C(O)Cc1c(C(=O)O)[nH]c2ccc(F)cc12 | 14.1 |
| O=C(O)Cc1c(CO)[nH]c2cc(Cl)ccc12 | > 30 |

| Compound | Ki [µM] |
| --- | --- |
| O=C(O)c1[nH]c2ccccc2c1CO | > 100 |
| NC(=O)Cc1c(C(=O)O)[nH]c2cc(Cl)ccc12 | 1.18 |
| CCCNC(=O)Cc1c(C(=O)O)[nH]c2cc(Cl)ccc12 | 0.47 |
| O=C(Cc1c(C(=O)O)[nH]c2cc(Cl)ccc12)NCCO | 10.3 |
| O=C(O)CC1c2ccccc2OC1C(=O)O (stereo not given) | > 30 |
| O=C(O)Cc1c(C(=O)O)[nH]c2ccc(Br)cc12 | 29.2 |
| O=C(O)c1[nH]c2ccccc2c1CCO | > 30 |
| O=C(O)Cc1c(C(=O)O)[nH]c2c(Cl)cccc12 | > 30 |
| O=C(O)c1cc2ccccc2[nH]1 [INDOLE-2-CARBOXYLIC ACID] | > 100 |
| CCOCCc1c(C(=O)O)[nH]c2cc(Cl)ccc12 | 8.25 |
| O=C(O)CCc1c(C(=O)O)[nH]c2ccccc12 | > 100 |
| CCOC(=O)Cc1c(C(=O)O)[nH]c2cc(Cl)ccc12 | 0.68 |
| O=C(O)c1cc2cc(F)ccc2[nH]1 [5-FLUOROINDOLE-2-CARBOXYLIC ACID] | 91 |
| O=C(O)C1Cc2ccccc2N1 (stereo not given) | > 30 |
| O=C(O)CCCCc1c(C(=O)O)[nH]c2ccccc12 | > 100 |
| CCCOC(=O)Cc1c(C(=O)O)[nH]c2cc(Cl)ccc12 | 6.8 |
| CCOC(=O)Cc1c(C(=O)OCCCN(C)C)[nH]c2cc(Cl)ccc12 | > 100 |
| O=C(O)c1[nH]c2cc(Cl)ccc2c1O | > 100 |
| CN(C)C(=O)Cc1c(C(=O)O)[nH]c2cc(Cl)ccc12 | > 30 |
| O=C(O)CCCc1c(C(=O)O)[nH]c2ccccc12 | > 100 |
| COc1ccc2[nH]c(C(=O)O)cc2c1 | > 100 |
| O=C(O)Cc1c(C(=O)O)[nH]c2ccc(Cl)cc12 | 10.9 |

Target: Glutamate NMDA receptor
Assay: Inhibition of strychnine-insensitive [3H]MK-801 binding to the N-methyl-D-aspartate glutamate receptor of synaptic plasma membranes(SPM) prepared from rat forebrain
Type: cell-free
How it was run: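 Membranes treated with 0.04% v/v Triton X-100 and washed extensively in 50 mM Tris acetate pH 7.4. SPM (0.2–0.4 mg) incubated with 5 nM [3H]MK-801, 10 nM L-glutamate and test compound in the same buffer for 30 min at 25 °C. Samples filtered on 0.05% polyethylenimine-treated GF/B filters and washed four times with cold buffer. Filters scintillation counted; nonspecific binding set with 60 μM MK-801.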

| Compound | IC50 [µM] |
| --- | --- |
| O=C(O)Cc1c(C(=O)O)[nH]c2cc(Cl)ccc12 | 6.8 |
